Test results: ChEMBL document CHEMBL1158379, “Design, synthesis and hypolipidemic activity of novel 2-(m-tolyloxy) isobutyric acid derivatives” (2009)

How the values were obtained:
Type in all cases: functional
Rattus norvegicus [1] = experiment: Hypolipidemic activity in 14 days high cholesterol diet fed Wistar albino rat hyperlipidemic model assessed as decrease in serum low density lipoprotein cholesterol level at 20 mg/kg, po administered on day 8 to 14; parameters: scale not given: the % may be the effect or the level left
Summary of the method: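 HCD model in male Wistar rats (160–180 g) on chow plus 2% cholesterol and 1% cholic acid for 14 days. Oral dosing was 20 mg/kg in 0.5% carboxymethylcellulose from day 8 to 14, with groups of six. Rats were fasted 12 h on day 14, and tail blood was taken under mild ether anesthesia. Serum was separated by centrifugation at 3000 rpm for 10 min for lipoprotein cholesterol measurement.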

Rattus norvegicus [2] = experiment: Hypolipidemic activity in 14 days high cholesterol diet fed Wistar albino rat hyperlipidemic model assessed as decrease in serum total cholesterol level at 20 mg/kg, po administered on day 8 to 14; parameters: scale not given: the % may be the effect or the level left
Summary of the method: (§1)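 Male Wistar rats (160–180 g), acclimatized one week, fed chow with 2% cholesterol and 1% cholic acid for 14 days. Oral dosing was 20 mg/kg in 0.5% CMC on days 8–14, with six rats per group. On day 14, after a 12 h fast, tail blood was drawn under ether. Serum was analysed by kit spectrophotometry. Results are % change versus vehicle-treated hyperlipidemic controls.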

Rattus norvegicus [3] = experiment: Hypolipidemic activity in 14 days high cholesterol diet fed Wistar albino rat hyperlipidemic model assessed as decrease in serum triglyceride level at 20 mg/kg, po administered on day 8 to 14; parameters: scale not given: the % may be the effect or the level left; summary of the method: as §1
Rattus norvegicus [4] = experiment: Ratio of serum LDL cholesterol to serum HDL cholesterol in 14 days high cholesterol diet fed Wistar albino rat at 20 mg/kg, po administered on day 8 to 14
Rattus norvegicus [5] = experiment: Hypolipidemic activity in 14 days high cholesterol diet fed Wistar albino rat hyperlipidemic model assessed as increase in serum high density lipoprotein cholesterol level at 20 mg/kg, po administered on day 8 to 14; summary of the method: as §1
Homo sapiens [6] = species on record: Homo sapiens; experiment: Increase of plasma HDL cholesterol level in human
Homo sapiens [7] = species on record: Homo sapiens; experiment: Reduction of plasma triglyceride level in human; parameters: scale not given: the % may be the effect or the level left

Row | Structure (SMILES) | Activity (Rattus norvegicus [1]) [%] | Activity (Rattus norvegicus [2]) [%] | Activity (Rattus norvegicus [3]) [%] | Ratio (Rattus norvegicus [4]) | Activity (Rattus norvegicus [5]) [%] | Activity (Homo sapiens [6]) [%] | Activity (Homo sapiens [7]) [%]
1 | Cc1cccc(OC(C)(C)C(=O)N/N=C/c2ccc([N+](=O)[O-])cc2)c1 | 2.3 | 0.29 | -0.84 | 5.71 | 9.12 |  | 
2 | Cc1cccc(OC(C)(C)C(=O)O)c1 | 19.56 | 15.89 | 17.98 | 4.62 | 10.68 |  | 
3 | Cc1cccc(OC(C)(C)C(=O)N/N=C/c2ccccc2)c1 | 8.02 | 4.12 | 2.54 | 4.94 | 18.47 |  | 
4 | COc1ccc(/C=N/NC(=O)C(C)(C)Oc2cccc(C)c2)cc1 | -9.39 |  | 9.03 | 5.41 | 15.8 |  | 
5 | CCOC(=O)c1ccc(NC(=O)C(C)(C)Oc2cccc(C)c2)cc1 | 5.94 | 2.65 | 0.43 | 5.2 | 15.04 |  | 
6 | Cc1ccc(C)c(OCCCC(C)(C)C(=O)O)c1 [GEMFIBROZIL] | 5.35 | 4.68 | 22.23 | 4.81 | 25.18 |  | 
7 | C=CCNC(=S)NNC(=O)C(C)(C)Oc1cccc(C)c1 | -1 | -1.77 | -1.61 | 6.02 | 6.78 |  | 
8 | CC(C)(Oc1ccc(CCNC(=O)c2ccc(Cl)cc2)cc1)C(=O)O [BEZAFIBRATE] |  |  |  |  |  | 5 | 30
9 | CCNC(=S)NNC(=O)C(C)(C)Oc1cccc(C)c1 | -1.16 | -0.59 | 5.44 | 6.08 | 5.85 |  | 
10 | Cc1cccc(OC(C)(C)C(=O)N/N=C/c2ccccc2Cl)c1 | 2.6 | 0 | -1.32 | 6 | 14.6 |  | 
11 | CC(C)OC(=O)C(C)(C)Oc1ccc(C(=O)c2ccc(Cl)cc2)cc1 [FENOFIBRATE] |  |  |  |  |  | 5 | 30
12 | COc1ccc(NC(=O)C(C)(C)Oc2cccc(C)c2)cc1 | 28.67 | 23.24 | 25.79 | 3.93 | 15.28 |  | 
13 | CCOC(=O)C(C)(C)Oc1ccc(Cl)cc1 [CLOFIBRATE] |  |  |  |  |  | 5 | 30
14 | Cc1cccc(OC(C)(C)C(=O)NCCc2ccccc2)c1 | 21.21 | 12.95 | 1.2 | 4.09 | 22.45 |  | 
